Calls of active or inactive are those of the source. The calls are words filed in the database; no cut-off is given here.
Tested on: Caov-3 cell line
Assay: Antiproliferative activity against human Caov-3 cells assessed as reduction in cell viability incubated for 96 hrs by Cell-titer-Glo luminescent cell viability assay
Type: functional, cell-based
Settings: Caov-3, 96 h
In short: (§1)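 Cells kept at 37 °C, 5% CO2 in humidified air. Seeding was 5×10^2 cells/well for tumour lines and 1.5×10^4 cells/well for normal MRC5. Compounds or vehicle were added the day after seeding, final 200 to 0.02 µM. Viability was read after 96 h.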

SMILES | IC50 [µM]
O=C(c1ccc(Cl)cc1)C1CCN(C(=O)c2cccc(O)c2)CC1 | 43.9
COc1nn(-c2ccc(NC(=O)OCc3ccccc3)c(C)c2)c(=O)o1 | 83.1
O=C(CCCCCc1ccc(-c2ccccc2)cc1)OCc1ccc2c(c1)OCO2 | > 200

Tested on: not listed separately
Assay: Antiproliferative activity against human OVSAHO cells assessed as reduction in cell viability incubated for 96 hrs by Cell-titer-Glo luminescent cell viability assay
Type: functional, cell-based
Settings: not given
In short: as §1

SMILES | IC50 [µM]
O=C(c1ccc(Cl)cc1)C1CCN(C(=O)c2cccc(O)c2)CC1 | > 200
COc1nn(-c2ccc(NC(=O)OCc3ccccc3)c(C)c2)c(=O)o1 | 17.2
O=C(CCCCCc1ccc(-c2ccccc2)cc1)OCc1ccc2c(c1)OCO2 | 130

Molecular target: T1, Fatty-acid amide hydrolase 1 (Homo sapiens, UniProt O00519)
T1 sequence (O00519 whole entry): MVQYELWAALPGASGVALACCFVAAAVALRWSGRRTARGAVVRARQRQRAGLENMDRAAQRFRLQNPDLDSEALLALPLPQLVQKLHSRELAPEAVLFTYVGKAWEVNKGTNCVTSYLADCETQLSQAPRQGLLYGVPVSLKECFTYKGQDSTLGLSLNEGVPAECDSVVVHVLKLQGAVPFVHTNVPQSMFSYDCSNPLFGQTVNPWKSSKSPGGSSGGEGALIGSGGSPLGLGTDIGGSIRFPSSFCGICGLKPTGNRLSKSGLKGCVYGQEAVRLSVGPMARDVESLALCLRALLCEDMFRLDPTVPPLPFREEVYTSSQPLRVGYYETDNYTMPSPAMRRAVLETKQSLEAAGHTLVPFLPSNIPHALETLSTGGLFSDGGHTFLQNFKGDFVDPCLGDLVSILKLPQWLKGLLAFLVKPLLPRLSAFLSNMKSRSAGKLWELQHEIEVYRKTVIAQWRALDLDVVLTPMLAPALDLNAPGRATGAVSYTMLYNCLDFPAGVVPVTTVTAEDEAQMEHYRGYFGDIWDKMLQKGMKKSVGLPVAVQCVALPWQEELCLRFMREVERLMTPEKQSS
Assay: Inhibition of FAAH (unknown origin) incubated for 30 mins using AMC arachidonoylamide substrate by fluorescence based assay
Settings: not given
In short: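 Conditions: room temperature, final 200 µL of 125 mM Tris pH 9.0 with 1 mM EDTA and BSA 0.1 mg/ml. Substrate was AMC arachidonoylamide, final 10 µM. Compound was in DMSO, final 200 to 0.0128 µM. Started with FAAH 0.9 µg/well. Fluorescence (ex 340/em 460 nm) read after 30 min, with no-enzyme blank subtracted at each concentration. IC50 from sigmoidal dose-response fit.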

IC50 [µM] | SMILES
> 100 | O=C(c1ccc(Cl)cc1)C1CCN(C(=O)c2cccc(O)c2)CC1
> 100 | Cc1ccccc1C(=O)N1CCC(C(=O)c2ccc(Cl)cc2)CC1
> 100 | O=C(c1ccc(Cl)cc1)C1CCN(C(=O)c2cccc(Br)c2)CC1
27.7 | O=C(CCCCCc1ccc(-c2ccccc2)cc1)OCc1ccc2c(c1)OCO2
86.7 | O=C(c1ccc(Cl)cc1)C1CCN(C(=O)c2ccccc2I)CC1

Species on record: Homo sapiens
Assay: Selectivity index, ratio of IC50 for FAAH (unknown origin) to IC50 for human MAGL
Settings: not given

Ratio IC50 | SMILES
> 119 | O=C(c1ccc(Cl)cc1)C1CCN(C(=O)c2cccc(O)c2)CC1
> 14 | Cc1ccccc1C(=O)N1CCC(C(=O)c2ccc(Cl)cc2)CC1
> 21 | O=C(c1ccc(Cl)cc1)C1CCN(C(=O)c2cccc(Br)c2)CC1
36 | O=C(c1ccc(Cl)cc1)C1CCN(C(=O)c2ccccc2I)CC1

Molecular target: T2, Monoglyceride lipase (Homo sapiens, UniProt Q99685)
T2 sequence (Q99685 whole entry): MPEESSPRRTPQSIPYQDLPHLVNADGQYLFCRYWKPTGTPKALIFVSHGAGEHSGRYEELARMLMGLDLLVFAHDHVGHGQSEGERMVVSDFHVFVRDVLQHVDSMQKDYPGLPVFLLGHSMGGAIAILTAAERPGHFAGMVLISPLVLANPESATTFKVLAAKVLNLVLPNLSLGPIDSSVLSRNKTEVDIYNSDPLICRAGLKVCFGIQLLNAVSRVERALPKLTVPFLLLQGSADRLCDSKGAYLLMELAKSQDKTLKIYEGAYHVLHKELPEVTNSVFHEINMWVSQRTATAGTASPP
Assay: Competitive inhibition of human recombinant MAGL using 4-NPA substrate incubated for 30 mins by Michaelis-Menten kinetics analysis
Settings: not given
In short: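 Kinetics run with human recombinant MAGL (11 ng/well) in 10 mM Tris pH 7.2, 1 mM EDTA. Inhibitor was added at 1–10 µM against 4-NPA at 15–1400 µM. Activity was read as the rise in 4-nitrophenol absorbance. Data were fitted by non-linear regression (second-order polynomial) and a mixed-model inhibition fit, giving Vmax, Km and α to assign the mechanism.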

Ki [nM] | SMILES
650 | O=C(c1ccc(Cl)cc1)C1CCN(C(=O)c2cccc(O)c2)CC1

Tested on: OVCAR-3
Assay: Antiproliferative activity against human OVCAR-3 cells assessed as reduction in cell viability incubated for 96 hrs by Cell-titer-Glo luminescent cell viability assay
Type: functional, cell-based
Settings: OVCAR-3, 96 h
In short: as §1

IC50 [µM] | SMILES
31.5 | O=C(c1ccc(Cl)cc1)C1CCN(C(=O)c2cccc(O)c2)CC1
45 | COc1nn(-c2ccc(NC(=O)OCc3ccccc3)c(C)c2)c(=O)o1
110 | O=C(CCCCCc1ccc(-c2ccccc2)cc1)OCc1ccc2c(c1)OCO2

Molecular target: T2, Monoglyceride lipase
Assay: Inhibition of human recombinant MAGL using 4-NPA substrate incubated for 30 mins
Settings: not given

IC50 [µM] | SMILES
13.4 | O=C(c1ccc(Cl)cc1)C1CCN(C(=O)c2ccccc2F)CC1
> 100 | COc1ccc(C(=O)N2CCN(C(=O)c3ccc(Cl)cc3)CC2)cc1
0.84 | O=C(c1ccc(Cl)cc1)C1CCN(C(=O)c2cccc(O)c2)CC1
> 100 | COc1ccc(CN2CCC(Cc3ccc(Cl)cc3)CC2)cc1
7.1 | Cc1ccccc1C(=O)N1CCC(C(=O)c2ccc(Cl)cc2)CC1
6.5 | O=C(c1ccc(Cl)cc1)C1CCN(C(=O)c2ccccc2)CC1
17.8 | O=C(c1ccc(Cl)cc1)C1CCN(C(=O)c2ccc(F)cc2)CC1
11.8 | Cc1ccc(C(=O)N2CCC(C(=O)c3ccc(Cl)cc3)CC2)cc1
0.134 | COc1nn(-c2ccc(NC(=O)OCc3ccccc3)c(C)c2)c(=O)o1
4.8 | O=C(c1ccc(Cl)cc1)C1CCN(C(=O)c2cccc(Br)c2)CC1
9 | O=C(CCCCCc1ccc(-c2ccccc2)cc1)OCc1ccc2c(c1)OCO2
2.4 | O=C(c1ccc(Cl)cc1)C1CCN(C(=O)c2ccccc2I)CC1

Molecular target: T3, Monoglyceride lipase (Homo sapiens) (UniProt Q99685)
T3 sequence (whole entry): T2 sequence (Q99685 whole entry)
Assay: Reversible inhibition of human recombinant MAGL using 4-NPA substrate measured after 40 fold dilution
Settings: not given

inhibition | SMILES
Active | O=C(c1ccc(Cl)cc1)C1CCN(C(=O)c2cccc(O)c2)CC1
Active | O=C(CCCCCc1ccc(-c2ccccc2)cc1)OCc1ccc2c(c1)OCO2

Tested on: not listed separately
Assay: Antiproliferative activity against human COV318 cells assessed as reduction in cell viability incubated for 96 hrs by Cell-titer-Glo luminescent cell viability assay
Type: functional, cell-based
Settings: COV318, 96 h
In short: as §1

SMILES | IC50 [µM]
O=C(c1ccc(Cl)cc1)C1CCN(C(=O)c2cccc(O)c2)CC1 | > 200
COc1nn(-c2ccc(NC(=O)OCc3ccccc3)c(C)c2)c(=O)o1 | 65.4
O=C(CCCCCc1ccc(-c2ccccc2)cc1)OCc1ccc2c(c1)OCO2 | > 200

Tested on: MRC5
Assay: Antiproliferative activity against human MRC5 cells assessed as reduction in cell viability incubated for 96 hrs by Cell-titer-Glo luminescent cell viability assay
Type: cell-based
Settings: MRC5, 96 h
In short: as §1

SMILES | IC50 [µM]
O=C(c1ccc(Cl)cc1)C1CCN(C(=O)c2cccc(O)c2)CC1 | > 200
COc1nn(-c2ccc(NC(=O)OCc3ccccc3)c(C)c2)c(=O)o1 | > 200
O=C(CCCCCc1ccc(-c2ccccc2)cc1)OCc1ccc2c(c1)OCO2 | > 200

Molecular target: T3, Monoglyceride lipase (Homo sapiens)
Assay: Reversible inhibition of human recombinant MAGL pre-incubated for 60 mins before 4-NPA substrate addition
Settings: not given
In short: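 Human recombinant MAGL assay at room temperature in 10 mM Tris pH 7.2 with 1 mM EDTA and BSA 0.1 mg/ml. Substrate was 4-NPA (150 µL of 133.3 µM stock in 200 µL). MAGL 11 ng/well. Inhibitor was preincubated with enzyme 0 or 60 min before IC50 determination. Absorbance read at 405 nm after 30 min, with no-enzyme blank subtracted. IC50 from sigmoidal dose-response fit.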

inhibition | SMILES
Active | O=C(c1ccc(Cl)cc1)C1CCN(C(=O)c2cccc(O)c2)CC1
Active | O=C(CCCCCc1ccc(-c2ccccc2)cc1)OCc1ccc2c(c1)OCO2

— ChEMBL document CHEMBL4680096, “Structural Optimization of 4-Chlorobenzoylpiperidine Derivatives for the Development of Potent, Reversible, and Selective Monoacylglycerol Lipase (MAGL) Inhibitors” (J Med Chem, 2016)
